Our source for the Kis, K inact and Ki values is ChEMBL document CHEMBL1124234, “Beta-substituted phenethylamines as high-affinity mechanism-based inhibitors of dopamine beta-hydroxylase” (J Med Chem, 1988).

The target of test [1] is T1, Dopamine beta-hydroxylase (Bos taurus) (UniProt P15101).
T1 sequence (whole entry): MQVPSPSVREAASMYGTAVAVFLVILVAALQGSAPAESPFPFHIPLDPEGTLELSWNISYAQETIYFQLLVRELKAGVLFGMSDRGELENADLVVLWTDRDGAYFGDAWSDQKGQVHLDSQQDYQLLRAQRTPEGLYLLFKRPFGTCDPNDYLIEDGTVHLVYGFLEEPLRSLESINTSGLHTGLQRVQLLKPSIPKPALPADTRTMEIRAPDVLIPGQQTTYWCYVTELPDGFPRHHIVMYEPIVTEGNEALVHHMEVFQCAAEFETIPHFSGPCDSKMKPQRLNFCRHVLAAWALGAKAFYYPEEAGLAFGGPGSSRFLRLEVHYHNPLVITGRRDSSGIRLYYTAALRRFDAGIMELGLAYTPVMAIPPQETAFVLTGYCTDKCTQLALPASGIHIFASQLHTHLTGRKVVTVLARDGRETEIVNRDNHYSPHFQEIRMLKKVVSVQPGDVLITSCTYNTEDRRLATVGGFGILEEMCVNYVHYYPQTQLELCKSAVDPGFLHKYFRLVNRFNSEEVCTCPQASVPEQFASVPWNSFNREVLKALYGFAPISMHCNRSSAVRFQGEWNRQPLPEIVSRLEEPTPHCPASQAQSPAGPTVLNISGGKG
Kind of test: Kis value for the affinity towards homogenous bovine dopamine beta-hydroxylase (DBH). The essentials:
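Competitive inhibition constant was measured against tyramine substrate without fumarate, using homogeneous bovine DBH (30-42 units/mg at pH 5.0). Conditions were pH 5.0, ionic strength 0.2, 50 mM sodium acetate, 1 mg/mL catalase, 10 μM Cu²⁺, 10 mM ascorbate and 37 °C. Kis was obtained by kinetic fitting and is reported as mean ± SEM.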

Test [2] deals with T1, Dopamine beta-hydroxylase (Bos taurus). The test can be described thus: Kinact value is determined from a plot of log(percent enzyme activity remaining) vs times. The essentials:
(§1)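 Homogeneous bovine DBH (specific activity 30-42 units/mg at pH 5.0) was used in 50 mM sodium acetate at pH 5.0 and ionic strength 0.2, with 1 mg/mL catalase, 10 μM Cu²⁺ and 10 mM ascorbic acid at 37 °C. O₂ was held at 0.24 mM, so kinact values are apparent. kinact(observed) came from log % activity remaining vs time. KI and kinact came from 1/kinact(obs) vs 1/[inhibitor] plots using at least four inhibitor concentrations. Values are mean ± SEM.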

The target is the same in test [3]. The test can be described thus: Kinact value is determined from a plot of log(percent enzyme activity remaining) vs times; e denotes 'Minimal time dependent inactivation'. In a few lines:
as §1

For test [4], the target named is T2, Dopamine beta-hydroxylase (Bos taurus, UniProt P15101).
T2 sequence (P15101 whole entry): T1 sequence (whole entry)
Kind of test: KI value was determined from plots of 1/kinact(observed) vs 1/[inhibitor]; e denotes 'Minimal time dependent inactivation'. In a few lines:
as §1

Test [5] deals with T2, Dopamine beta-hydroxylase. The test can be described thus: KI value was determined from plots of 1/kinact(observed) vs 1/[inhibitor]; Apparent values at pH 5.0, 0.24 mM O2.
The target of test [6] is T1, Dopamine beta-hydroxylase (Bos taurus). The test can be described thus: Kinact value is determined from a plot of log(percent enzyme activity remaining) vs times; Apparent values at pH 5.0, 0.24 mM O2.
The target of test [7] is T2, Dopamine beta-hydroxylase. The test can be described thus: KI value was determined from plots of 1/kinact(observed) vs 1/[inhibitor]. The essentials:
as §1

Calls of active or inactive are those of the source. No cut-off for these calls is given here.

With `C#CC(CN)c1ccc(O)cc1` (stereo in doubt; (+\-)3) [listing 1 of 2 here], the Kis in test [1] was 13.6 µM. For the same compound, in test [2], the K inact came out at 0.023 min⁻¹.

Compound `C#CC(CN)c1ccc(O)cc1` (single isomer, unassigned; (-)) [listing 1 of 2 here] registered a Kis in test [1] of 33.9 µM. The compound further showed a K inact in test [2] of 0.184 min⁻¹.

Take `C=CC(CN)c1cccc(O)c1` (centres undefined): the K inact entry in test [3] was “inactive”. Besides, in test [1], the Kis stood at 1270 µM. Further, in test [4], the Ki entry is “Inactive”.

`C=C(CN)c1cccs1` showed a K inact in test [2] of 0.124 min⁻¹.

For the compound `C=C(CN)c1ccc(O)cc1`, the Ki in test [5] came out at 520 µM. Moreover, the K inact in test [6] amounted to 0.81 min⁻¹.

As to `C#CC(CN)c1ccc(O)cc1` (stereo in doubt; (+)3) [listing 1 of 2 here], the Ki entry in test [4] was “Inactive”.

On to `C=CC(CN)c1ccccc1` (centres undefined), for which the K inact entry in test [3] is “inactive”. The Kis in test [1] is 670 µM. Also, the Ki entry in test [4] was “Inactive”.

Consider `C#CC(CN)c1ccc(O)cc1` (stereo in doubt; (+)3) [listing 2 of 2 here], for which the K inact entry in test [3] is “inactive”. Further, the Kis in test [1] was 7.9 µM.

`C#CC(CN)c1ccc(O)cc1` (stereo in doubt; (+\-)3) [listing 2 of 2 here] came in with a Ki in test [7] of 15.7 µM.

`C#CC(CN)c1ccc(O)cc1` (single isomer, unassigned; (-)) [listing 2 of 2 here] displayed a Ki in test [7] of 57 µM.

In test [7], `Oc1ccc(CC2CC2)cc1` had a Ki of 12000 µM. Moreover, the K inact in test [2] is 1.8 min⁻¹.

For the compound `C#CC(CN)c1ccccc1` (centres undefined), the K inact result in test [3] was “inactive”. The Kis in test [1] was determined as 160 µM. Moreover, in test [4], the Ki entry was “Inactive”.

Turning to `C=CC(CN)c1ccc(O)cc1` (centres undefined), the K inact result in test [3] was “inactive”. The Kis in test [1] was found to be 82 µM. Also, in test [4], the Ki entry was “Inactive”.

With `C#CC(CN)c1cccc(O)c1` (centres undefined), the K inact entry in test [3] is “inactive”. The same compound yielded a Kis in test [1] of 190 µM. Further, in test [4], the Ki result is listed as “Inactive”.
